According to ChEMBL document CHEMBL1828499, “Design and synthesis of inhibitors of noroviruses by scaffold hopping” (Bioorg Med Chem, 2011):

Tested on: not listed separately
Test: Cytotoxicity against human HG23 cells after 48 hrs
Format: cell-based
Conditions: read-out: TD50
In short: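 HG23 cells (Norwalk virus replicon-harboring) exposed to each compound at 0 (mock-DMSO) to 320 μM for 48 hr; viability read with a cell cytotoxicity assay kit; median toxic dose (TD50) calculated.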

SMILES	CC50 at 48 h [µM]
O=C1NCCN1Cc1cccc(Oc2ccccc2)c1	95
CC(C)(C)OC(=O)CN1CCN(Cc2cccc(Oc3ccccc3)c2)C1=O	55
O=C1N(CCN2CCOCC2)CCN1Cc1cccc(Oc2ccccc2)c1	120
O=C1N(CCN2CCN(CCN3CCN(Cc4cccc(Oc5ccccc5)c4)C3=O)CC2)CCN1Cc1cccc(Oc2ccccc2)c1	2.5
CCCCc1cn(Cc2cccc(Oc3ccccc3)c2)nn1	40
C[Si](C)(C)c1cn(Cc2cccc(Oc3ccccc3)c2)nn1	30
c1ccc(Oc2cccc(Cn3ccnn3)c2)cc1	100
c1ccc(Oc2cccc(Cn3ccnc3)c2)cc1	35

Tested on: Norovirus
Test: Antiviral activity against Norovirus infected in human HG23 cells assessed as inhibition of viral replication after 24 hrs by qRT-PCR
Format: functional
Conditions: HG23, 24 h, read-out: ED50 (the source's name)
In short: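 HG23 cells (harbouring NV replicon), one day old and 80–90% confluent, exposed to each compound over 0 (mock-DMSO) to 20 μM. NV genome levels measured by qRT-PCR; ED50 for genome level taken at 24 hr post-treatment.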

SMILES	EC50 [µM]
O=C1NCCN1Cc1cccc(Oc2ccccc2)c1	8
CC(C)(C)OC(=O)CN1CCN(Cc2cccc(Oc3ccccc3)c2)C1=O	12
O=C(O)CN1CCN(Cc2cccc(Oc3ccccc3)c2)C1=O	> 20
O=C1N(CCN2CCOCC2)CCN1Cc1cccc(Oc2ccccc2)c1	16
O=C1N(CCN2CCN(CCN3CCN(Cc4cccc(Oc5ccccc5)c4)C3=O)CC2)CCN1Cc1cccc(Oc2ccccc2)c1	0.5
O=S1(=O)NCCCN1Cc1cccc(Oc2ccccc2)c1	> 20
O=C1NCCCN1Cc1cccc(Oc2ccccc2)c1	> 20
CC(C)(O)c1cn(Cc2cccc(Oc3ccccc3)c2)nn1	> 20
CCCCc1cn(Cc2cccc(Oc3ccccc3)c2)nn1	6
O=C(O)CCCc1cn(Cc2cccc(Oc3ccccc3)c2)nn1	> 20
C[Si](C)(C)c1cn(Cc2cccc(Oc3ccccc3)c2)nn1	7
c1ccc(Oc2cccc(Cn3ccnn3)c2)cc1	10
c1ccc(Oc2cccc(Cc3nn[nH]n3)c2)cc1	> 20
Cn1nnc(Cc2cccc(Oc3ccccc3)c2)n1	> 20
c1ccc(Oc2cccc(Cn3ccnc3)c2)cc1	8
O=C1CN(Cc2cccc(Oc3ccccc3)c2)S(=O)(=O)N1	> 20
